# From PubChem
# KCNQ1 block: blocks the human KCNQ1 potassium channel. B-score at 10 µM. 310,000 tested, 1.3% active. P51787. CHO-K1 KCNQ1, FluxOR thallium flux fluorescence; active compounds read high;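 active = compounds whose thallium flux B-score, printed positive for inhibition, exceeds three library SD while starting fluorescence stays within three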;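 also: channel opened by potassium depolarization with thallium stimulus after 20 min compound exposure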
# hERG protect: hERG (human) protection from proarrhythmic block; Q12809; CHO-hERG, FluxOR thallium flux, dofetilide IC70 present; activation (rescue from dofetilide block), less the hit threshold, % at 10 µM; 310,000 tested, 0.51% active; AID 1511;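 active = activation above the mean of controls blocked by dofetilide plus 5 SD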;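 also: thallium influx through hERG after potassium depolarization seen as dye fluorescence rise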
# KCNK3 block: human KCNK3 channel inhibition, primary screen; AID 602410; B-score at 10 µM; O14649; 340,000 tested, 0.84% active; CHO-KCNK3 thallium flux, FluxOR fluorescence; active compounds read low;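 active = B-score under library mean minus 4 SD, starting fluorescence ratio at most library mean plus 5 SD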;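 also: more negative B-score means stronger inhibition of thallium flux through KCNK3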
# KCNQ1 act: potentiators or activators of human KCNQ1 potassium channel | P51787 | CHO-K1 KCNQ1, thallium flux FluxOR fluorescence; active compounds read high | B-score at 10 µM | 310,000 tested, 0.35% active | AID 2648;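 active = fluorescence ratio B-score, a plate-corrected score, at least three library SD, with initial intensity B-score within 5 SD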
#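 Medium – assay buffer, equal DMSO in all wells · Material – CHO-K1 cell line with stable KCNQ1 potassium channel expression · Signal – kinetic FluxOR thallium fluorescence, 10-s 1-Hz baseline, 110-s post-stimulus read · Compound – single concentration per compound, DMSO matched to controls · Schedule – 37 °C overnight plating, 90-min dark dye load, 20-min compound pretreatment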
# Kir21 inh: inhibitors of mouse Kir2.1 inward-rectifier potassium channel | B-score at 10 µM | P35561 | HEK293-Kir2.1, FluxOR thallium flux fluorescence; active compounds read low | 310,000 tested, 0.85% active;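 active = fluorescence ratio B-score at or below minus 3 SD of library scores, with starting-brightness B-score within 2 SD, cut at about -4.2 in these data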;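 also: channel flux triggered by added potassium and thallium sulfate stimulus; B-score of peak minus minimum fluorescence over baseline after thallium stimulus; more negative B-score means stronger Kir2.1 block with less thallium influx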
# KCNK9 inh: blocks the human KCNK9 two-pore domain potassium channel. Q9NPC2. HEK293 KCNK9, FluxOR thallium flux fluorescence; active compounds read low. B-score at 10 µM. 310,000 tested, 1.2% active. AID 488922;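 active = ratio B-score over 3 SD below the library mean, with starting fluorescence within 5 SD of its mean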;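 also: negative B-score means less thallium flux so channel inhibition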
# Target sequence (Q9NPC2 whole entry, looked up, the tested form may be a part): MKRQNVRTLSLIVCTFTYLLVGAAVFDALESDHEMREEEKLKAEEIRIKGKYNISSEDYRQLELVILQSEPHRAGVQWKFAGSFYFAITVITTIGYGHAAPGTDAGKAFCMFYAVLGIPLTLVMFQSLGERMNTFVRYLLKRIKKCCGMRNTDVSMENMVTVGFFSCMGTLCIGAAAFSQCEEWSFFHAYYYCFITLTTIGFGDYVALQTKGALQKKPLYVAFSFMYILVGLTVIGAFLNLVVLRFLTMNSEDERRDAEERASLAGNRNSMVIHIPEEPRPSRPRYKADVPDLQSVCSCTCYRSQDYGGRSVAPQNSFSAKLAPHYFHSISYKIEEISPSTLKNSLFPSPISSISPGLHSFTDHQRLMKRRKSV
# Numbers without * were called inactive; i = inactive; x = not tested or not shown. An excerpt weighted towards active compounds, which were near 3.7% of everything screened.
SMILES,KCNQ1 block,hERG protect,KCNK3 block,KCNQ1 act,Kir21 inh,KCNK9 inh
COC(=O)C1=C(c2cccc(C#N)c2)C[C@@H]2CC[C@H]1N2C(=O)N1CCc2cc(OC)c(OC)cc2C1,x,x,i,x,x,x
CCOC(=O)[C@@]12C(=O)C(=O)N[C@]1(c1ccccc1)C1OCCCC12 (stereo partly specified),i,-4.0,i,i,2.08,i
c1ccc2c(c1)CC1CNCc3cccc(c31)S2 (stereo unspecified),i,-7.9,i,i,-8.12*,i
Cc1ccc(N2C(=O)NC(=O)/C(=C\c3cnc(-c4ccccc4)nc3)C2=O)cc1,i,-7.6,i,i,-0.26,i
CCc1c(C)nc(N)nc1N1N=C1SCCOc1ccccc1,i,8.2*,i,i,1.33,i
O=C(c1cc(F)ccc1F)C1CCCN(Cc2cc(Cl)ccc2O)C1 (stereo unspecified),6*,-8.1,i,i,-1.51,i
CC(NCc1ccc(Cl)cc1Cl)C(O)c1ccccc1 (stereo unspecified),i,-2.8,i,i,-10.4*,i
N#CC(C#N)=Cc1ccc(-c2ccccc2F)o1,x,x,i,x,x,x
CCOP(=S)(OCC)c1ccc(N(C)C)cc1,i,1.1,i,9*,-0.02,i
CN[C@H]1C[C@H]2O[C@@](C)([C@H]1OC)n1c3ccccc3c3c4c(c5c6ccccc6n2c5c31)C(=O)NC4,i,-9.7,x,18*,-0.51,i
CCOP(=S)(OCC)Oc1nc(Cl)c(Cl)cc1Cl,x,x,-9.1*,x,x,x
CCC1C(c2ccccc2)NC(c2ccccc2)CC1(O)c1ccc(F)cc1 (stereo unspecified),i,-18.5,i,i,-4.53*,i
O=[N+]([O-])c1ccc(N2CCCCCC2)c2nonc12,i,-21.4,i,i,-9.02,i
O=C1NC(=O)C(=Cc2ccc(-c3cc(Cl)ccc3[N+](=O)[O-])o2)C(=O)N1,i,24.2*,i,i,-0.33,i
CC(NCc1cccc(Cl)c1Cl)C(O)c1ccccc1 (stereo unspecified),i,-4.7,i,i,-16.2*,i
CC(NCc1ccc(Cl)cc1)C(O)c1ccccc1 (stereo unspecified),i,-1.5,i,i,-9.03*,i
CCOC(=O)C1CCN(C(C)C(=O)c2c[nH]c3ccccc23)CC1 (stereo unspecified),i,-1.8,i,i,1.56,i
Cc1nc2ccccc2c(=O)n1-c1cc([N+](=O)[O-])cc([N+](=O)[O-])c1,i,4.7*,i,i,-0.08,i
CN1CCN(Cc2ccc3ccccc3c2)CC1,i,-4.3,i,i,0.63,i
CCOc1c(Cl)cc(CNC(C)C(O)c2ccccc2)cc1OC (stereo unspecified),i,-21.4,i,i,0.05,i
CCN(CC)c1ccc(CNCCc2ccc(F)cc2)cc1,i,-14.6,i,i,-0.78,i
Nc1ccc2nonc2c1[N+](=O)[O-],11*,-40.4,i,i,-7.57,i
CCc1ccc(CNCCc2ccc(F)cc2)cc1,i,-8.6,i,i,-0.49,i
COC(=O)C1C2c3ccccc3OC1(C)N=c1s/c(=C/c3cn(C)nc3C)c(=O)n12 (stereo unspecified),i,-0.2,i,i,-0.02,i
CC(CCc1ccccc1)NC(C)C(O)c1ccc(O)cc1 (stereo unspecified),i,-4.9,i,i,-1.61,i
SMILES,KCNQ1 block,hERG protect,KCNK3 block,KCNQ1 act,Kir21 inh,KCNK9 inh
COC(=O)C1=C(c2ccc(S(C)(=O)=O)cc2)C[C@@H]2CC[C@H]1N2C(=O)NC1CCCCC1,i,5.8*,i,i,0.28,i
CCCCSC1=NN1c1nc(N)nc(C)c1CC,i,-4.6,i,i,-0.44,i
CCCCn1c(=O)c(C(=O)Nc2ccsc2C(=O)OC)c(O)c2ccccc21,i,-2.3,i,i,1.67,i
c1cc2c(cc1CCNC1C3CC4CC(C3)CC1C4)OCO2 (stereo unspecified),6*,-5.3,i,i,-4.45*,i
CC/C(=N\N1CCCCCC1)c1c(O)n(-c2ccccc2C)c(=O)[nH]c1=O,i,-9.3,i,i,1.59,i
Fc1ccc(CCNCc2ccc(Cl)c(Cl)c2)cc1,i,-8.1,i,i,-6.17*,i
COc1cc(C2(C#N)CCN(C)CC2)cc(OC)c1OC,x,x,i,x,x,x
O=C1NC(=O)C(=Cc2ccc(-c3ccccc3[N+](=O)[O-])o2)C(=O)N1,i,0.5,i,i,0.33,i
C/C=C(\C)C(=O)OC1C(C)=C2C(C1OC(=O)CCCCC)C(C)(OC(C)=O)CC(OC(=O)CCC)C1(O)C2OC(=O)C1(C)O (stereo unspecified),i,-12.9,x,14*,0.08,i
CCC(C)c1ccc(N2C(=O)NC(=O)/C(=C/c3cccn3CCOc3ccc(C)cc3)C2=O)cc1 (stereo unspecified),7*,-11.2,i,i,-0.46,i
O=C(COc1ccc(Br)cc1)N1CCN(Cc2ccc3c(c2)OCO3)CC1,i,2.8,i,i,-2.35,i
Cc1sc2ncn(CC(=O)NCCCC(=O)N3CCC4(CC3)OCCO4)c(=O)c2c1C,x,x,i,x,x,x
CCCCOCCCn1c(N)c(C(=O)OC(C)COC)c2nc3ccccc3nc21 (stereo unspecified),i,-0.8,-11.4*,i,-0.22,i
Cc1nc2ccccc2c(=O)n1-c1ccncc1,i,-10.6,i,i,-0.01,i
CC1CCC(NCCc2ccc3c(c2)OCO3)CC1 (stereo unspecified),i,-5.2,i,i,0.39,i
CC(C)(C)C1(CCO)C(=O)NC(=S)NC1=O,x,x,i,x,x,x
COc1ccc(CNCCc2c(C)[nH]c3ccc(OC(F)(F)F)cc23)c(OC)c1,i,-20.5,i,i,-6.88*,i
N#CC(C#N)=Cc1ccc(-c2ccccc2)o1,7*,-22.3,x,i,-1.29,i
COc1cc(OC)c(OC)cc1CNC(C)C(O)c1ccccc1 (stereo unspecified),i,-9.9,i,i,0.21,i
COC[C@]12CN(C)C3C4[C@H](OC)[C@H]1C3([C@@H](OC)C[C@H]2O)[C@@H]1C[C@@]2(O)[C@H](OC(=O)c3ccccc3)[C@@H]1[C@]4(OC(C)=O)[C@@H](O)[C@@H]2OC,i,-2.0,x,i,-0.22,i
CCCCCCOc1ccc(CN2CCN(C)CC2)cc1,i,-11.6,i,i,-4.81*,i
